ChEMBL document CHEMBL1145477, “Activity of T-1106 in a hamster model of yellow Fever virus infection” (Antimicrob Agents Chemother, 2007)
Calls of active or inactive are those of the source. No cut-off for these calls is given here.

Tests used:
[1] = test system: Yellow fever virus; assay: Antiviral activity against YFV Jimenez infected in Syrian golden hamster assessed as weight change at 10 mg/kg, ip bid for 7 days; type: functional; details: route intraperitoneal
[2] = test system: Yellow fever virus; assay: Antiviral activity against YFV infected in african green monkey CV1 cells assessed as reduction in cytopathic effect after 6 days; type: functional, organism-based; details: CV-1, 144 h
How it was run: (§1)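 Jimenez hamster-adapted YFV at 10 CCID50/well on Vero or CV-1 monolayers; seven drug concentrations added 5–10 min before virus; 37°C for 6 days. CPE scored microscopically, then neutral red uptake (0.34% dye, 2 h, eluted and quantified). EC50 derived; CC50 from uninfected drug-treated cells; SI = CC50/EC50.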

[3] = test system: Syrian golden hamster; assay: Toxicity in YFV infected Syrian golden hamster assessed as survival of animals at 100 mg/kg/day, ip bid for 7 days; type: organism-based, Mesocricetus auratus; set-up: route intraperitoneal; details: in vivo, 168 h
How it was run: (§2)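 Female Syrian golden hamsters (~100 g), toxicity-control groups of three, sham-infected. Drug suspended in saline or 0.4% carboxymethyl cellulose, given i.p. b.i.d. 12 h apart from −4 h through 7 days. Mortality checked daily; weight taken at 0, 3 and 6 dpi, with change taken as 3-to-6 dpi difference.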

[4] = test system: Yellow fever virus; assay: Antiviral activity against YFV Jimenez infected in Syrian golden hamster liver treated 4 hrs before viral challenge assessed as serum alanine aminotransferase at 100 mg/kg/day, ip bid for 8 days; type: functional; details: route intraperitoneal
How it was run: (§3)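 YFV (Jimenez)-infected female hamsters were treated b.i.d. i.p. or p.o. Serum was drawn by ocular sinus at 6 dpi. ALT was read with a colorimetric kit adapted to microplates: substrate plus serum for 30 min at 37°C, then colour reagent and developer, absorbance at 505 nm. Values are IU/liter against saline controls.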

[5] = test system: Yellow fever virus; assay: Antiviral activity against YFV Jimenez infected in Syrian golden hamster assessed as weight change at 100 mg/kg, po bid for 7 days; type: functional
[6] = test system: Yellow fever virus; assay: Antiviral activity against YFV Jimenez infected in Syrian golden hamster liver assessed as alanine aminotransferase at 100 mg/kg/day, ip bid for 8 days administered after 4 day post-infection; type: functional; details: route intraperitoneal; how it was run: as §3
[7] = test system: Yellow fever virus; assay: Antiviral activity against YFV Jimenez infected in Syrian golden hamster liver assessed as survival at 100 mg/kg/day, ip bid for 8 days administered after 1 day post-infection; type: functional, organism-based
[8] = test system: Yellow fever virus; assay: Antiviral activity against YFV Jimenez infected in Syrian golden hamster liver assessed as weight change at 100 mg/kg/day, ip bid for 8 days administered after 4 day post-infection; type: functional; details: route intraperitoneal
[9] = test system: Yellow fever virus; assay: Antiviral activity against YFV Jimenez infected in Syrian golden hamster assessed as serum alanine aminotransferase at 10 mg/kg, ip bid for 7 days; type: functional; details: route intraperitoneal; how it was run: as §3
[10] = test system: Yellow fever virus; assay: Antiviral activity against YFV Jimenez infected in Syrian golden hamster assessed as weight change at 32 mg/kg, po bid for 7 days; type: functional
[11] = test system: Yellow fever virus; assay: Antiviral activity against YFV Jimenez infected in Syrian golden hamster assessed as survival of animal at 100 mg/kg, po for 7 days; type: functional, organism-based; set-up: dose 100 mg/kg
[12] = test system: Yellow fever virus; assay: Antiviral activity against YFV Jimenez infected in Syrian golden hamster liver assessed as mean day to death at 100 mg/kg/day, ip bid for 8 days administered after 5 day post-infection; type: functional; details: route intraperitoneal
[13] = test system: Yellow fever virus; assay: Antiviral activity against YFV Jimenez infected in Syrian golden hamster liver assessed as survival at 100 mg/kg/day, ip bid for 8 days administered after 2 days post-infection; type: functional, organism-based
[14] = test system: Yellow fever virus; assay: Antiviral activity against YFV Jimenez infected in Syrian golden hamster liver treated 4 hrs before viral challenge assessed as survival at 100 mg/kg/day, ip bid for 8 days; type: functional, organism-based
[15] = test system: Yellow fever virus; assay: Antiviral activity against YFV Jimenez infected in Syrian golden hamster liver assessed as weight change at 100 mg/kg/day, ip bid for 8 days administered after 1 day post-infection; type: functional; details: route intraperitoneal
[16] = test system: Syrian golden hamster; assay: Toxicity in YFV infected Syrian golden hamster assessed as assessed as weight change at 100 mg/kg/day, ip bid for 7 days; type: organism-based, Mesocricetus auratus; set-up: route intraperitoneal; details: in vivo, 168 h; how it was run: as §2
[17] = test system: Yellow fever virus; assay: Antiviral activity against YFV infected in african green monkey Vero cells assessed as reduction in cytopathic effect after 6 days; type: functional, organism-based; details: 144 h; how it was run: as §1
[18] = Toxicity in MDBK cells; type: cell-based, Bos taurus; details: cattle
[19] = test system: Yellow fever virus; assay: Antiviral activity against YFV Jimenez infected in Syrian golden hamster liver assessed as alanine aminotransferase at 100 mg/kg/day, ip bid for 8 days administered after 3 days post-infection; type: functional; details: route intraperitoneal; how it was run: as §3
[20] = test system: Yellow fever virus; assay: Antiviral activity against YFV Jimenez infected in Syrian golden hamster assessed as mean day to death after 21 days post-infection at 100 mg/kg, po bid for 7 days; type: functional
[21] = test system: Yellow fever virus; assay: Antiviral activity against YFV Jimenez infected in Syrian golden hamster liver assessed as weight change at 100 mg/kg/day, ip bid for 8 days administered after 3 days post-infection; type: functional; details: route intraperitoneal
[22] = Selectivity index, ratio of CC50 for african green monkey Vero cells to EC50 for YFV infected in Vero cells; type: functional; how it was run: as §1
[23] = test system: Yellow fever virus; assay: Antiviral activity against YFV Jimenez infected in Syrian golden hamster liver administered 4 hrs before viral challenge twice daily for 4 days post-infection by infectious cell culture assay; type: functional, organism-based
How it was run: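 Liver was collected at necropsy 4 dpi from 5 hamsters per group, after b.i.d. dosing that began 4 h before i.p. Jimenez YFV challenge. Homogenates were diluted serially from 10−1 to 10−8 onto semiconfluent Vero cells in four replicate columns. CPE was scored microscopically after 6 days, and titer was extrapolated from dilution and tissue weight.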

[24] = test system: Yellow fever virus; assay: Antiviral activity against YFV Jimenez infected in Syrian golden hamster liver assessed as weight change at 100 mg/kg/day, ip bid for 8 days administered after 2 days post-infection; type: functional; details: route intraperitoneal
[25] = test system: Yellow fever virus; assay: Antiviral activity against YFV Jimenez infected in Syrian golden hamster liver assessed as alanine aminotransferase at 100 mg/kg/day, ip bid for 8 days administered after 2 days post-infection; type: functional; details: route intraperitoneal; how it was run: as §3
[26] = test system: Yellow fever virus; assay: Antiviral activity against YFV Jimenez infected in Syrian golden hamster liver assessed as mean day to death at 100 mg/kg/day, ip bid for 8 days administered after 1 day post-infection; type: functional; details: route intraperitoneal
[27] = test system: Yellow fever virus; assay: Antiviral activity against YFV Jimenez infected in Syrian golden hamster assessed as serum alanine aminotransferase at 100 mg/kg, ip bid for 7 days; type: functional; details: route intraperitoneal; how it was run: as §3

Question: For `NC(=O)c1nccn([C@@H]2O[C@H](CO)[C@@H](O)[C@H]2O)c1=O`, which Activity [1] is on record?
Answer: -1.8 g

Question: And the EC50 [2]?
Answer: > 100 µg/mL

Question: And the Activity [3]?
Answer: Non-toxic

Question: And the Activity [4]?
Answer: 58 IU/L

Question: And the Activity [5]?
Answer: 6.3 g

Question: What about the Activity [6] of the same compound?
Answer: 108 IU/L

Question: What about the Activity [7] of the same compound?
Answer: Active

Question: And the Activity [8]?
Answer: -4.7 g

Question: And the Activity [9]?
Answer: 174 IU/L

Question: And the Activity [10]?
Answer: 4.4 g

Question: What about the Activity [11] of the same compound?
Answer: Active

Question: What about the Activity [12] of the same compound?
Answer: 7.4 days

Question: And the Activity [13]?
Answer: Active

Question: And the Activity [14]?
Answer: Active

Question: What about the Activity [15] of the same compound?
Answer: 6.1 g

Question: What about the Activity [16] of the same compound?
Answer: 5.3 g

Question: And the EC50 [17]?
Answer: > 100 µg/mL

Question: And the CC50 [18]?
Answer: 2900 µM

Question: What about the Activity [19] of the same compound?
Answer: 79 IU/L

Question: What about the Activity [20] of the same compound?
Answer: >21 days

Question: And the Activity [21]?
Answer: 2.9 g

Question: What about the “Ratio CC50/EC50” value [22] of the same compound?
Answer: 1

Question: And the Activity [23]?
Answer: Active

Question: What about the Activity [24] of the same compound?
Answer: 6.3 g

Question: What about the Activity [25] of the same compound?
Answer: 57 IU/L

Question: What about the Activity [26] of the same compound?
Answer: >21 days

Question: What about the Activity [27] of the same compound?
Answer: 56 IU/L
